How the values were obtained:
[1] = Drug metabolism in rat liver microsomes assessed as (S)-N-(4-amino-5-(4-(4-hydroxyphenoxy)phenyl)-6-methylene-7,8-dihydro-6H-pyrimido[5,4-b]pyrrolizin-7-yl)acrylamide formation after 3 hrs; assay type: ADME, microsome
[2] = Drug metabolism in human liver microsomes assessed as (S)-N-(4-amino-5-(4-hydroxyphenyl)-6-methylene-7,8-dihydro-6H-pyrimido[5,4-b]pyrrolizin-7-yl)acrylamide formation after 3 hrs; assay type: ADME, microsome
[3] = target: Tyrosine-protein kinase BTK (Homo sapiens, UniProt Q06187); experiment: Inhibition of recombinant human BTK using Poly(Glu, Tyr) 4:1 as substrate after 1 hr by ELISA
Tyrosine-protein kinase BTK, sequence (Q06187 whole entry): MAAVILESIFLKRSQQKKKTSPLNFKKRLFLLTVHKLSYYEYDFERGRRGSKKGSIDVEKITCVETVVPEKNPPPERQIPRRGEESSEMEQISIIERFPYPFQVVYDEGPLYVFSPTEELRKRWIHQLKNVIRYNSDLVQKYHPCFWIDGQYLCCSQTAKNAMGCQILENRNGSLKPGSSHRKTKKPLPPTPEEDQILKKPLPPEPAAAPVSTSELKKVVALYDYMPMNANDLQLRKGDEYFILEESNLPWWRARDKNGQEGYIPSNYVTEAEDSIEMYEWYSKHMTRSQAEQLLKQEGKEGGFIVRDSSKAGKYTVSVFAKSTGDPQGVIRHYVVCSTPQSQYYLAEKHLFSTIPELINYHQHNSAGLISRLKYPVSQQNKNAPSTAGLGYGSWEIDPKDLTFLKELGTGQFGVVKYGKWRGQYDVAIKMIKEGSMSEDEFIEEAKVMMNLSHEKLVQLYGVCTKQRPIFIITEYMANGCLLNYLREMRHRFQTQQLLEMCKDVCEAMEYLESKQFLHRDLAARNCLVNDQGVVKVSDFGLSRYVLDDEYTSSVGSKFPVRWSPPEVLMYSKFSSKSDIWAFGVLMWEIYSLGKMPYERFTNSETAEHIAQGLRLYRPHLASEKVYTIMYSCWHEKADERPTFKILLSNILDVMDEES

[4] = target: T1, Tyrosine-protein kinase TXK (Homo sapiens, UniProt P42681); experiment: Inhibition of recombinant human TXK using Poly(Glu, Tyr) 4:1 as substrate after 1 hr by ELISA
T1 sequence (P42681 whole entry): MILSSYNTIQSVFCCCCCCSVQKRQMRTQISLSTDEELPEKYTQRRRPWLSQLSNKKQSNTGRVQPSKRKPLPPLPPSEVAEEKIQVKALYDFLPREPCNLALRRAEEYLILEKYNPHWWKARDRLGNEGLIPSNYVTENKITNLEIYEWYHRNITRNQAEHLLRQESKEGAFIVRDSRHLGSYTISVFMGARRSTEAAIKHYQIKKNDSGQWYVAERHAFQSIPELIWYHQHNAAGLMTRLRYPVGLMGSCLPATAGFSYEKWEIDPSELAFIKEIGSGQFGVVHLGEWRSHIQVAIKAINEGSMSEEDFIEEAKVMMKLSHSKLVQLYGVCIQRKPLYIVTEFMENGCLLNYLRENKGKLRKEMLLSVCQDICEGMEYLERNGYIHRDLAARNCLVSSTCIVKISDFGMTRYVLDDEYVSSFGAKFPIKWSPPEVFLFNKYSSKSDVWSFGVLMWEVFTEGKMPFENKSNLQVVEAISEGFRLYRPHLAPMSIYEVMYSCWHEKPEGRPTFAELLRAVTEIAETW
Method in brief: (§1)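 Kinase activity was measured by ELISA on wells precoated with 20 µg/mL poly(Glu,Tyr) 4:1. Enzyme was incubated with compound in 50 mM HEPES pH 7.4, 20 mM MgCl2, 0.1 mM MnCl2, 0.2 mM Na3VO4, 1 mM DTT with 5 µM ATP at 37 °C for 1 h. Phosphotyrosine was detected with PY99 antibody, HRP secondary and OPD, read at A492. IC50 is the mean of duplicates.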

TMD8 [5] = experiment: Cell cycle arrest in human TMD8 cells assessed as accumulation at G2 phase at 10 nM after 48 hrs by propidium iodide staining-based flow cytometric method (reference value: 14.53%); assay type: functional
Method in brief: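 TMD8 cells in RPMI-1640 with FBS, 37 °C, 5% CO2, treated at indicated concentrations for 48 h; permeabilized cells stained with propidium iodide and analysed by flow cytometry for cell-cycle phase distribution. Three independent experiments, mean ± SD.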

Ramos = experiment: Antiproliferative activity against human Ramos cells after 72 hrs by MTT assay; assay type: functional, cell-based
Method in brief: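 Cells grown in RPMI-1640 with FBS at 37 °C, 5% CO2. Seeded and grown 2 h, then treated with various concentrations in PBS solution, each in triplicate, and cultured a further 72 h. Viability read by MTT. IC50 from the Logit method, given as mean ± SD of three independent determinations.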

[6] = target: Receptor tyrosine-protein kinase erbB-2 (Homo sapiens, UniProt P04626); experiment: Inhibition of recombinant human ErbB2 using Poly(Glu, Tyr) 4:1 as substrate after 1 hr by ELISA; method in brief: as §1
Receptor tyrosine-protein kinase erbB-2, sequence (P04626 whole entry): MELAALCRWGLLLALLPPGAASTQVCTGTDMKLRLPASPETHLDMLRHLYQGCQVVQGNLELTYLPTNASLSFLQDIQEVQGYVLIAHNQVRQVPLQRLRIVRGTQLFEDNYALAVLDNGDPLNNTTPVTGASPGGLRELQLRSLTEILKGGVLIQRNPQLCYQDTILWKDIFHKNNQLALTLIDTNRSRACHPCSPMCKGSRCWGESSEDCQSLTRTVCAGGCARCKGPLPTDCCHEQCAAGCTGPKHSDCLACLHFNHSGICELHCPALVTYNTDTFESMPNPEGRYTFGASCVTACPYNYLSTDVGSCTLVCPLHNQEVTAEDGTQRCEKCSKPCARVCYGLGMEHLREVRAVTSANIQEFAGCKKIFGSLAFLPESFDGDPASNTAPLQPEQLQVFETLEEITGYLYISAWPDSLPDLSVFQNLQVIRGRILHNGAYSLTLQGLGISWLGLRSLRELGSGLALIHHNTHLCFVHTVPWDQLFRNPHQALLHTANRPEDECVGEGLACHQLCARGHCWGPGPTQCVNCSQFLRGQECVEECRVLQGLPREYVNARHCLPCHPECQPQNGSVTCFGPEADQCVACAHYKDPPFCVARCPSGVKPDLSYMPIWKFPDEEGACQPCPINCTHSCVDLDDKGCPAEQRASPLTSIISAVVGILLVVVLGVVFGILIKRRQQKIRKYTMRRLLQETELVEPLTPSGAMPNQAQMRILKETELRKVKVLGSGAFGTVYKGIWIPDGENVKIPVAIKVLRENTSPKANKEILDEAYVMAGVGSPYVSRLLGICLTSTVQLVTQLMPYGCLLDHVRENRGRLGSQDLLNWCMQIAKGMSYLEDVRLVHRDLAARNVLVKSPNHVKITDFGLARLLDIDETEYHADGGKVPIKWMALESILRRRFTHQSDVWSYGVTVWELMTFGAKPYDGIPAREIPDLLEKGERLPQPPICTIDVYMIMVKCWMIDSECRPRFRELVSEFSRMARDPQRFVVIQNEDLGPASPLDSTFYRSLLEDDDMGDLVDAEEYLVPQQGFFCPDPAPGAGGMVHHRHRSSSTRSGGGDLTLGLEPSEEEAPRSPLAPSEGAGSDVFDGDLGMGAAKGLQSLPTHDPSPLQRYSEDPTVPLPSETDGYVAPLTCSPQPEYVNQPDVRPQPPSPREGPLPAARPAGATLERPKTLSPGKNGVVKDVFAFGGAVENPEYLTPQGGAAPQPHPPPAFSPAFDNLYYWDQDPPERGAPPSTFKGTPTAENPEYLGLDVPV

Mus musculus = experiment: Toxicity in CB17 SCID nude mouse xenografted with human TMD8 cells assessed as change in body weight at 15 mg/kg, po qd administered for 13 consecutive days measured during compound dosing up to day 17 post dose; assay type: organism-based; settings: in vivo
TMD8 [7] = experiment: Cell cycle arrest in human TMD8 cells assessed as accumulation at S phase at 100 nM after 48 hrs by propidium iodide staining-based flow cytometric method (reference value: 34.15%); assay type: functional
TMD8 [8] = experiment: Induction of apoptosis in human TMD8 cells assessed as late apoptotic cells at 10 nM after 72 hrs by Annexin-FITC/propidium iodide staining-based flow cytometric method (reference value: 3.2%); assay type: functional
[9] = target: T2, Receptor-type tyrosine-protein kinase FLT3 (Homo sapiens, UniProt P36888); experiment: Inhibition of recombinant human FLT3 using Poly(Glu, Tyr) 4:1 as substrate after 1 hr by ELISA; method in brief: as §1
T2 sequence (P36888 whole entry): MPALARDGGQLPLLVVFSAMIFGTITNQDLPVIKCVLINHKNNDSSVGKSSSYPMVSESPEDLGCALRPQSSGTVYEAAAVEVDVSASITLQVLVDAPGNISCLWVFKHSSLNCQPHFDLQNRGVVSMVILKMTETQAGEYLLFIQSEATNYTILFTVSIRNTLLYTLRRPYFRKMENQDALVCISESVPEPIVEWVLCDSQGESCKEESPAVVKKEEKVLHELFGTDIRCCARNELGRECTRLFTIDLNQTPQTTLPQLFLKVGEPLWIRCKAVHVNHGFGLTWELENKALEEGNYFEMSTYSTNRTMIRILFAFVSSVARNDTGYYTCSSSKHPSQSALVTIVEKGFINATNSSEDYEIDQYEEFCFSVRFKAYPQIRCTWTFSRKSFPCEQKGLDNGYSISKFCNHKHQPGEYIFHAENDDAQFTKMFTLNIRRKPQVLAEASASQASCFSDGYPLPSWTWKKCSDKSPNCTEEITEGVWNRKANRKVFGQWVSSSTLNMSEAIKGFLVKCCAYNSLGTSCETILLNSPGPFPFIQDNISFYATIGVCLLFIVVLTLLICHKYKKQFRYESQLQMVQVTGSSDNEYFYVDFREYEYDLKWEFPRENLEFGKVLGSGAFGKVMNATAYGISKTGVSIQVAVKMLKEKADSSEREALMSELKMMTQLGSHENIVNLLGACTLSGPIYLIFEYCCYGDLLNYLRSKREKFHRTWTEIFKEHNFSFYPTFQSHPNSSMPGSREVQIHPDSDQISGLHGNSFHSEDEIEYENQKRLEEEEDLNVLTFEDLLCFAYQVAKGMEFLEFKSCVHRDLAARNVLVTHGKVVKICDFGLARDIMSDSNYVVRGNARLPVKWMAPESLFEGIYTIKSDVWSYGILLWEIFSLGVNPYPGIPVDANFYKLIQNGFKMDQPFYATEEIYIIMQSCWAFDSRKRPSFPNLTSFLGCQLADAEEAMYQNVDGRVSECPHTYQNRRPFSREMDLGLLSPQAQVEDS

TMD8 [10] = experiment: Induction of apoptosis in human TMD8 cells assessed as early apoptotic cells at 100 nM after 72 hrs by Annexin-FITC/propidium iodide staining-based flow cytometric method (reference value: 7.98%); assay type: functional
[11] = target: Receptor tyrosine-protein kinase erbB-4 (Homo sapiens, UniProt Q15303); experiment: Inhibition of recombinant human ErbB4 using Poly(Glu, Tyr) 4:1 as substrate after 1 hr by ELISA; method in brief: as §1
Receptor tyrosine-protein kinase erbB-4, sequence (Q15303 whole entry): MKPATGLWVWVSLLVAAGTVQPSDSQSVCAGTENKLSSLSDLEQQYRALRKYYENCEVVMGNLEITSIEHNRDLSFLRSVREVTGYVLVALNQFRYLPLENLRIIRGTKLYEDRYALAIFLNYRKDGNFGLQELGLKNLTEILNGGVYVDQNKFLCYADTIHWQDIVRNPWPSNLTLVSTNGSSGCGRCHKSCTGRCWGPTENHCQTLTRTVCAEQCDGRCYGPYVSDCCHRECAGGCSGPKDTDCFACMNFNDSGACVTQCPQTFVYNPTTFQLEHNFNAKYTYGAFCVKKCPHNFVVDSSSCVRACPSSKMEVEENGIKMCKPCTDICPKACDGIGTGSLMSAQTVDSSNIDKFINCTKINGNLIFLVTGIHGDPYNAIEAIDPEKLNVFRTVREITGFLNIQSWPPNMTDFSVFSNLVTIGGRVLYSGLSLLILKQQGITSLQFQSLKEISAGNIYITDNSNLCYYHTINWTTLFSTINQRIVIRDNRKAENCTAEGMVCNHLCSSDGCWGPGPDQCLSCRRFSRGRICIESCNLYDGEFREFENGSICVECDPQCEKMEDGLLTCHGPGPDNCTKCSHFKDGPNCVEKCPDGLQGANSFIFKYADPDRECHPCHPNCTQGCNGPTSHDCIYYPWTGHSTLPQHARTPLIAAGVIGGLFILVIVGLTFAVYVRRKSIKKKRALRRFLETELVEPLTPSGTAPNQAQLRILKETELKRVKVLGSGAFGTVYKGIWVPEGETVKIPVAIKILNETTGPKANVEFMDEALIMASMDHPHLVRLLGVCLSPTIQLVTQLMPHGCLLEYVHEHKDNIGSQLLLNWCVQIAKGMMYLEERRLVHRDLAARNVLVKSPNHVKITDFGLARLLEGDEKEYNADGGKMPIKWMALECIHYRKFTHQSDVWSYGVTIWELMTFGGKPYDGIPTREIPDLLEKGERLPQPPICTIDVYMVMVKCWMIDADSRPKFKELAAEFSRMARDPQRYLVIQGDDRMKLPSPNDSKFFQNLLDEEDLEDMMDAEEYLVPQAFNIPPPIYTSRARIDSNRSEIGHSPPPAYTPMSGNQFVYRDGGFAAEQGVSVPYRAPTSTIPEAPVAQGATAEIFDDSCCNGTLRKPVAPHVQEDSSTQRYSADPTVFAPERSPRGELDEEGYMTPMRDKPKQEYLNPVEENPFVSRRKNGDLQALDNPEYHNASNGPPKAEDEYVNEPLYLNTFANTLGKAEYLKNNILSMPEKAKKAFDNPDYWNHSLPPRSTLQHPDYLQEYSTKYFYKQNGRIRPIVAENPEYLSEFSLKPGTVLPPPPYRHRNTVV

[12] = Cmax in rat at 3 mg/kg, po; assay type: ADME, organism-based; design: dose 3 mg/kg, route oral; settings: in vivo
Method in brief: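 Rats dosed orally at 3 mg/kg; vehicle DMSO, Tween 80, normal saline; values are the average of three determinations.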

## C=CC(=O)N[C@@H]1Cn2c(c(-c3ccc(Oc4ccccc4)cc3)c3c(N)ncnc32)C1=C
[1]
  Drug metabolism: Metabolite_Detected
[2]
  Drug metabolism: Metabolite_Detected
[3]
  IC50: 0.4 nM
[4]
  IC50: 2.5 nM
TMD8 [5]
  Activity: 11.12%
Ramos
  IC50: 5030 nM
[6]
  IC50: 23.2 nM
Mus musculus
  Activity: Non-Toxic
TMD8 [7]
  Activity: 12.79%
TMD8 [8]
  Activity: 12.5%
[9]
  IC50: 55 nM
TMD8 [10]
  Activity: 34.5%
[11]
  IC50: 0.6 nM
[12]
  Cmax: 223 ng/mL

Reference: ChEMBL document CHEMBL4184325, “Discovery of 4,7-Diamino-5-(4-phenoxyphenyl)-6-methylene-pyrimido[5,4- b]pyrrolizines as Novel Bruton's Tyrosine Kinase Inhibitors” (J Med Chem, 2018)
